The results in this text go back to ChEMBL document CHEMBL3526127, “Absorption, elimination, and metabolism of CS-1036, a novel α-amylase inhibitor in rats and monkeys, and the relationship between gastrointestinal distribution and suppression of glucose absorption” (Drug Metab Dispos, 2013).

The nature of data set [1]: Drug metabolism in F344 rat urine assessed as 1,4-dideoxy-1,4-imino-D-arabinitol formation by LC-MS/MS method. In kind it is ADME, tissue-based.
Data set [2] can be described thus: Drug excretion in F344 rat feces at 1 mg/kg, iv administered as single dose after 0 to 48 hrs by scintillation counting method. The data set is classed as ADME, organism-based. On the set-up: dose 1 mg/kg, route intravenous. To be noted: in vivo. The method in brief:
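Fasted F344 rats (152–156 g iv via tail vein; 154–159 g oral; n = 4) received [14C]-labelled drug at 1 mg/kg (41.9 µCi/kg). Animals were kept in metabolic cages; urine and feces were collected to 168 h, and expired CO2 was trapped in 2-aminoethanol/2-methoxyethanol (1:1) to 48 h. Samples were counted by liquid scintillation (feces homogenized). Results are % of dose, mean ± S.D.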

Data set [3] is described as follows: Drug metabolism in human intestinal S9 fractions at 0.42 uCi/ml assessed as metabolite formation in presence of NADPH after 1 hr at 37 degC by LC-MS/MS method. The data set is classed as ADME, Intestine. As to conditions: s9, 1 h.
The nature of data set [4]: Drug metabolism in rat intestinal […] S9 fractions at 0.42 uCi/ml assessed as metabolite formation in presence of NADPH after 1 hr at 37 degC by LC-MS/MS method. As to conditions: s9, 1 h. In kind it is ADME, subcellular.
Data set [5] in a line: Ratio of drug level in blood to plasma in human after 5 mins. The data set is classed as ADME.
Data set [6] in a line: Drug distribution in F344 rat cecum at 1 mg/kg, po administered as single dose after 4 hrs by scintillation counting method. The data set is classed as ADME, organism-based, Caecum. On the set-up: dose 1 mg/kg, route oral. As to conditions: in vivo. The method in brief: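 [14C]-labelled drug (1 mg/kg, 42.4 µCi/kg) was given orally to fasted F344 rats (148–168 g, n = 3). Contents of stomach, duodenum+jejunum, ileum and cecum were washed out with water at 0.5–8 h, homogenized, solubilized and counted by liquid scintillation. Results are % of dose, mean ± S.D.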

Data set [7] relates to Cynomolgus monkey. Nature of the data set: Total drug excretion in cynomolgus monkey at 3 mg/kg, iv administered as single dose after 0 to 336 hrs by scintillation counting method. More on the design: dose 3 mg/kg, route intravenous. To be noted: in vivo. In kind it is ADME, organism-based, Macaca fascicularis. The essentials:
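Fasted male cynomolgus monkeys (n = 4) were dosed with 14C-labelled drug at 3 mg/kg, iv via saphenous vein (191 µCi/kg) or orally by stomach catheter (156.5 µCi/kg). Urine, feces and cage-wash water were collected to 336 h. Radioactivity was measured by liquid scintillation counting, with feces homogenized in water, and expressed as % of dose.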

Data set [8] can be described thus: Drug excretion in cynomolgus monkey feces at 3 mg/kg, po administered as single dose after 48 hrs by scintillation counting method. As to conditions: in vivo.
The nature of data set [9]: Drug metabolism in anaerobic culture broth of human feces assessed as 1,4-dideoxy-1,4-imino-D-arabinitol formation at 63.5 uCi/ml after 24 hrs at 35 degC by LC-MS/MS method. The data set is classed as ADME, tissue-based.
The test system of data set [10] is Cynomolgus monkey. The data set can be described thus: Drug excretion in cynomolgus monkey assessed as drug level found during cage washing at 3 mg/kg, iv administered as single dose after 0 to 48 hrs by scintillation counting method. In kind it is ADME, organism-based, Macaca fascicularis. On the set-up: dose 3 mg/kg, route intravenous. As to conditions: in vivo. The essentials: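 Fasted cynomolgus monkeys (n = 4) received [14C]-labelled drug at 3 mg/kg, iv via saphenous vein (191 µCi/kg) or orally by stomach catheter (156.5 µCi/kg). Urine, feces and water cage-wash were collected to 336 h. Samples were counted by liquid scintillation; feces were homogenized in 4-fold water. Results are % of dose, mean ± S.D.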

Data set [11] can be described thus: Tmax in F344 rat at 10 mg/kg, po administered as single dose by LC-MS/MS method. To be noted: in vivo. The data set is classed as ADME, organism-based. More on the design: dose 10 mg/kg, route oral. The essentials: (§1)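 Male F344 rats (146–185 g) and male cynomolgus monkeys (3.48–4.29 kg), n = 4 each, fasted overnight, received single iv or oral doses of 0.3, 1.0, 3.0 or 10.0 mg/kg. Monkeys had 2-week washouts between doses. Plasma was sampled to 48 h and assayed by LC-MS/MS with deuterated internal standard. Noncompartmental analysis: tmax observed; t1/2 by regression on ≥3 terminal log points; Vss = dose·AUMC/(AUC0–inf)²; Foral = oral/iv AUC0–inf at the same dose.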

Data set [12] is described as follows: Cmax in cynomolgus monkey at 1 mg/kg, po administered as single dose by LC-MS/MS method. To be noted: in vivo. On the set-up: dose 1 mg/kg, route oral. In kind it is ADME, organism-based, Macaca fascicularis. The essentials:
(§2)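 Fasted male F344 rats (146–185 g) and cynomolgus monkeys (3.48–4.29 kg), n = 4 each, received a single oral dose; monkeys had 2-week washouts. Plasma sampled up to 48 h, stored at […], assayed by LC-MS/MS with a deuterated internal standard. Cmax taken from observed data by noncompartmental analysis; mean ± S.D. (n = 3 or 4).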

The target in a further data set is T1, Alpha amylase (Homo sapiens, UniProt P0DUB6).
T1 sequence (P0DUB6 whole entry): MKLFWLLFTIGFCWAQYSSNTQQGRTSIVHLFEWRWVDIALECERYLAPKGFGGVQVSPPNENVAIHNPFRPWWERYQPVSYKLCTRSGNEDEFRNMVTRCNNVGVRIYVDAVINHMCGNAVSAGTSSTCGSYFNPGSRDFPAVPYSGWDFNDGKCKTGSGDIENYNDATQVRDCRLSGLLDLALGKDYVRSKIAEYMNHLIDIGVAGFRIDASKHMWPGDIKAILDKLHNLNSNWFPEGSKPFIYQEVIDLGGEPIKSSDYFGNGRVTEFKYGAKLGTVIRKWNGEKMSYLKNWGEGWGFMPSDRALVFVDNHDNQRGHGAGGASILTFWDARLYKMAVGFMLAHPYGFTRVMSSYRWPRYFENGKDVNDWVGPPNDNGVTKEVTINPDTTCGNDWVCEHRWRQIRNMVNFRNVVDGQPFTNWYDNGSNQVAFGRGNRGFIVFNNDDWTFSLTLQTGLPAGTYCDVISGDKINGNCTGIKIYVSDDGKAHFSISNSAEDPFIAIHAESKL
The data set can be described thus: Inhibition of pancreatic alpha amylase (unknown origin).

The nature of data set [13]: AUClast in F344 rat at 3 mg/kg, iv administered as single dose by LC-MS/MS method. More on the design: time 0 - last, dose 3 mg/kg, route intravenous. The data set is classed as ADME, organism-based. As to conditions: plasma. The method in brief: (§3)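 Fasted male F344 rats (146–185 g) or male cynomolgus monkeys (3.48–4.29 kg), n = 4 per dose, given single iv or oral dose of 0.3, 1.0, 3.0 or 10.0 mg/kg; monkeys dosed with 2-week washouts. Blood sampled to 48 h; plasma stored frozen. LC-MS/MS with deuterated internal standard. Noncompartmental analysis: AUClast by trapezoidal rule; AUC0–inf = AUClast + Ctz/terminal rate constant; mean ± S.D.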

Data set [14] can be described thus: Cmax in F344 rat at 0.3 mg/kg, po administered as single dose by LC-MS/MS method. On the set-up: dose 0.3 mg/kg, route oral. To be noted: in vivo. In kind it is ADME, organism-based. The essentials: as §2
Data set [15] can be described thus: Volume of distribution at steady state in cynomolgus monkey at 10 mg/kg, iv administered as single dose by LC-MS/MS method. The data set is classed as ADME, organism-based, Macaca fascicularis. On the set-up: dose 10 mg/kg, route intravenous. To be noted: in vivo, read-out: Vdss. The method in brief: as §1
A short description of data set [16]: AUC (0 to infinity) in cynomolgus monkey at 3 mg/kg, iv administered as single dose by LC-MS/MS method. On the set-up: time infinity, dose 3 mg/kg, route intravenous. In kind it is ADME, organism-based, Macaca fascicularis. To be noted: plasma. The essentials:
as §3

Data set [17] is described as follows: AUClast in cynomolgus monkey at 10 mg/kg, po administered as single dose by LC-MS/MS method. To be noted: plasma. In kind it is ADME, organism-based, Macaca fascicularis. More on the design: time 0 - last, dose 10 mg/kg, route oral. The essentials: as §3
A short description of data set [18]: Cmax in cynomolgus monkey at 0.3 mg/kg, po administered as single dose by LC-MS/MS method. The data set is classed as ADME, organism-based, Macaca fascicularis. More on the design: dose 0.3 mg/kg, route oral. To be noted: in vivo. The method in brief:
as §2

A short description of data set [19]: Cmax in cynomolgus monkey at 3 mg/kg, po administered as single dose by LC-MS/MS method. In kind it is ADME, organism-based, Macaca fascicularis. More on the design: dose 3 mg/kg, route oral. As to conditions: in vivo. The essentials: as §2
Data set [20] is described as follows: AUClast in F344 rat at 0.3 mg/kg, iv administered as single dose by LC-MS/MS method. The data set is classed as ADME, organism-based. On the set-up: time 0 - last, dose 0.3 mg/kg, route intravenous. As to conditions: plasma. The essentials:
as §3

As for `C[C@H]1O[C@@H](O[C@H]2[C@H](O)[C@@H](O)[C@@H](O[14C@H]3[14C@H](O)[14CH2]N[14C@@H]3[14CH2]O)O[C@@H]2CO)[C@H](O)[C@@H](O)[C@@H]1O`, the Drug metabolism result in data set [1] is on record as “metabolite_detected”; in data set [3], “metabolite_not_detected”; in data set [4] it was “metabolite_not_detected”; in data set [9] it was “metabolite_detected”. For the same compound, the Drug excretion in [2] is reported as 15.66%; in the data set with Cynomolgus monkey [7], 96.29%; in data set [8] it was 48.7%; in the data set on Cynomolgus monkey [10] it was 13.7%. The blood plasma ratio at 5 min in [5] was determined as 0.521. Moreover, the Drug uptake in data set [6] worked out at 49.4%.

Turning to `C[C@H]1O[C@@H](O[C@H]2[C@H](O)[C@@H](O)[C@@H](O[C@H]3[C@H](O)CN[C@@H]3CO)O[C@@H]2CO)[C@H](O)[C@@H](O)[C@@H]1O`, the Tmax in data set [11] was 26.3 min. For the same compound, the Cmax in [12] came to 15.3 ng/mL; in data set [14], 16.2 ng/mL; in [18], 5.23 ng/mL; in data set [19], 44.8 ng/mL. Also, the IC50 at Alpha amylase stood at 450 nM. The AUC(0-t) in [13] turned out to be 18700 ng·h/mL; in data set [17], 869 ng·h/mL; in [20] it was 1860 ng·h/mL. For the same compound, in data set [15], the Vd amounted to 0.217 L/kg. Further, the area under the curve AUC(0-inf) in data set [16] came out at 18200 ng·h/mL.
